Calls of active or inactive are those of the source. The calls are words filed in the database; no cut-off is given here.
Key:
[1] = test system: NCI-H23; assay: Growth inhibition of human NCI-H23 cells assessed as cell growth at 10 uM after 48 hrs by MTT assay; values are per cent of control; conditions: NCI-H23, 48 h
[2] = test system: SK-MEL-28; assay: Growth inhibition of human SK-MEL-28 cells assessed as cell growth at 10 uM after 48 hrs by MTT assay; values are per cent of control; conditions: SK-MEL-28, 48 h
[3] = test system: SW-620; assay: Growth inhibition of human SW620 cells assessed as cell growth at 10 uM after 48 hrs by MTT assay; values are per cent of control; conditions: SW-620, 48 h
[4] = test system: SN12C; assay: Growth inhibition of human SN12C cells assessed as cell growth at 10 uM after 48 hrs by MTT assay; values are per cent of control
[5] = test system: CCRF-CEM; assay: Growth of human CCRF-CEM cells assessed as cell growth at 10 uM after 48 hrs by MTT assay
[6] = test system: NCI-H460; assay: Growth inhibition of human NCI-H460 cells assessed as cell growth at 10 uM after 48 hrs by MTT assay; values are per cent of control; conditions: NCI-H460, 48 h
[7] = test system: SK-MEL-5; assay: Growth inhibition of human SK-MEL-5 cells assessed as cell growth at 10 uM after 48 hrs by MTT assay; values are per cent of control; conditions: SK-MEL-5, 48 h
[8] = test system: DU-145; assay: Growth inhibition of human DU145 cells assessed as cell growth at 10 uM after 48 hrs by MTT assay; values are per cent of control; conditions: DU-145, 48 h
[9] = test system: UO-31; assay: Growth of human UO31 cells assessed as cell growth at 10 uM after 48 hrs by MTT assay; conditions: UO-31, 48 h
[10] = test system: SNB-19; assay: Growth inhibition of human SNB19 cells assessed as cell growth at 10 uM after 48 hrs by MTT assay; values are per cent of control; conditions: SNB-19, 48 h
[11] = test system: RPMI-8226; assay: Growth inhibition of human RPMI8226 cells assessed as cell growth at 10 uM after 48 hrs by MTT assay; values are per cent of control; conditions: RPMI-8226, 48 h
[12] = test system: SF-295; assay: Growth inhibition of human SF295 cells assessed as cell growth at 10 uM after 48 hrs by MTT assay; values are per cent of control; conditions: SF-295, 48 h
[13] = target: T1, NAD-dependent protein deacetylase sirtuin-2 (Homo sapiens) (UniProt Q8IXJ6); assay: Inhibition of human SIRT2 assessed as enzyme activity using Fluor-de-Lys as substrate at 1 mM by fluorometry; design: scale not given: the % may be the effect or the level left
T1 sequence (whole entry): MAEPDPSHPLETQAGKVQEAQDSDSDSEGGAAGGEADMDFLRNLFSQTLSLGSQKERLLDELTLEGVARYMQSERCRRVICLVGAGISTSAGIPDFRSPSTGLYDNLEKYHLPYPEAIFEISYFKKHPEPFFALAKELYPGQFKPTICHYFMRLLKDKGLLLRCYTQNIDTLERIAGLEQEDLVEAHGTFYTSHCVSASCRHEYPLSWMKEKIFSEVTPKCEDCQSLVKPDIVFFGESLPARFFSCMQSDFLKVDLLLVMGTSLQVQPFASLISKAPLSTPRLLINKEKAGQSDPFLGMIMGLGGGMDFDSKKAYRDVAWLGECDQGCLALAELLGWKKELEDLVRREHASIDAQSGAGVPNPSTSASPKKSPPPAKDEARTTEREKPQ
Method in brief: (§1)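 Commercial Fluor-de-Lys kit, substrate human p53 379–382 peptide (Arg-His-Lys-Lys(Ac)). Human Sirt1 or Sirt2 was incubated with substrate, NAD+ and compound at 1 mM, also tested at 100 µM. Fluorescence scales with Lys382 deacetylation. Activity is expressed relative to control, mean ± S.E.M. of 3–4 replicates.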

[14] = test system: SK-MEL-28; assay: Effect on ATP level in human SK-MEL-28 cells maintained in medium containing GF and glucose at 100 uM after 24 hrs by luciferase-based assay; type: functional, cell-based
Method in brief: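 SK-MEL-28 cells in DMEM with 10% FBS, grown 24 h in 96-well plates in regular medium (growth factors, glucose), with or without compound at 100 µM. Antimycin served as positive control. Cellular ATP was released with a somatic cell releasing reagent and read by luciferase/luciferin bioluminescence. Mean ± S.E.M. of 10–14 replicates from 3 separate experiments.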

[15] = test system: CAKI-1; assay: Growth inhibition of human Caki1 cells assessed as cell growth at 10 uM after 48 hrs by MTT assay; values are per cent of control; conditions: CAKI-1, 48 h
[16] = target: T2, NAD-dependent protein deacetylase sirtuin-1 (Homo sapiens) (UniProt Q96EB6); assay: Inhibition of human SIRT1 assessed as enzyme activity using Fluor-de-Lys as substrate at 100 uM by fluorometry
T2 sequence (whole entry): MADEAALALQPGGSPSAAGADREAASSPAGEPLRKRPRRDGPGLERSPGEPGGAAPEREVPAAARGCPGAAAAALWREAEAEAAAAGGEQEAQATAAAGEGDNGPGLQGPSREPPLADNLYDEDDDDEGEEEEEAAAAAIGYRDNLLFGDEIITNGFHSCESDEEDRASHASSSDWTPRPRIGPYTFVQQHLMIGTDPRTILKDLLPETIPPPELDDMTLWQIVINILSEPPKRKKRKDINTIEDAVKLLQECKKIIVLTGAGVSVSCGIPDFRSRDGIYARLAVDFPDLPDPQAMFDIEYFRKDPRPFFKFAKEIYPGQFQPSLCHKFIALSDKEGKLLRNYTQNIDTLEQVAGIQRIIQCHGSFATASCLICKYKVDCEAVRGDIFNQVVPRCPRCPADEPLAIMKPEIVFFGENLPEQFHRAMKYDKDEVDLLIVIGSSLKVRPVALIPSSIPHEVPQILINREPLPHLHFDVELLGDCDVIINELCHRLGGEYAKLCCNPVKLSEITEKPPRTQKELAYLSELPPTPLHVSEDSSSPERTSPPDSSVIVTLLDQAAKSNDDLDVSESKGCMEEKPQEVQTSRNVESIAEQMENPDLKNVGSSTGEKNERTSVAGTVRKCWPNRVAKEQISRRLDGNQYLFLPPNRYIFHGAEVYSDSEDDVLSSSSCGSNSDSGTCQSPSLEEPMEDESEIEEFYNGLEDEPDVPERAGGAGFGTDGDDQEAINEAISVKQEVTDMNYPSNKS
Method in brief: as §1

[17] = test system: BT-549; assay: Growth inhibition of human BT549 cells assessed as cell growth at 10 uM after 48 hrs by MTT assay; values are per cent of control; conditions: BT-549, 48 h

With `c1cncc(-c2cnn[nH]2)c1` the growth, % of control at 10 µM [1] was 89.6%, the growth, % of control at 10 µM [2] was 106% and the growth, % of control at 10 µM [3] was 106%. For the same compound, the growth, % of control at 10 µM [4] was 102%, the growth, % of control at 10 µM [5] was 24.8% and the growth, % of control at 10 µM [6] was 115%. It also gave a growth, % of control at 10 µM [7] of 103%, a growth, % of control at 10 µM [8] of 96.3% and a growth, % of control at 10 µM [9] of 76%. For the same compound, the growth, % of control at 10 µM [10] was 102%, the growth, % of control at 10 µM [11] was 66.9% and the growth, % of control at 10 µM [12] was 107%. For the same compound, the Activity [13] was 92%, the Activity [14] was “inactive” and the growth, % of control at 10 µM [15] was 95.1%. For the same compound, the inhibition [16] was “inactive” and the growth, % of control at 10 µM [17] was 97.7%.
